Compound activity as filed in PubChem.
Only some compounds are listed: those with a hit (about 6.4% of all), similar ones and a draw of the others.
Jurkat tox 60K – cytotoxicity toward Jurkat T cells, primary screen, cytotoxicity control, cell-based, Jurkat E6.1, 60K MLSMR library | Jurkat E6.1 viability, ATP luminescence, 48 h | inhibition, % at 4 µM | 56,000 compounds, 1.2% hits | AID 463, 2006;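 active = inhibition above the mean inhibition of all tested compounds plus 3 SD, cut at about 28% in these data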
Fibroblast inh – antiproliferative effect on LL 47 fibroblasts – human, LL 47 cells, CellTiter-Glo luminescence, primary screen | LL 47 human lung fibroblast viability, ATP luminescence; hits give low values | 85,000 compounds, 1.1% hits | viability, % at 10 µM;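 active = viability at or below 50% in the single dose screen; inactive = viability above 50%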;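 note: compound exposure lasted 72 h before the ATP readout; 100% = median luminescence of untreated cell-only wells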
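Material: human LL 47 lung fibroblast cells; quantity: 1,150 cells/well; medium: IMEM plus 15% FBS; doses: 0.1% DMSO in all compound wells; timing: overnight attachment after seeding, then 72 h compound exposure at 37 °C; detection: CellTiter-Glo luminescence; measure: % viability of median cell-only signal; controls: cell-only wells, no compound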
H69AR inhibit – proliferation blockers of H69AR lung cancer cells, primary screen, cell-based, human, 86K library. AID 598, 2007. 85,000 compounds, 6% hits. H69AR lung tumor viability, ATP luminescence, 72 h; hits give low values. viability, % at 10 µM;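 active = viability at or below 40%; inactive = viability above 40%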;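 note: multidrug resistant small cell line overexpressing MRP-1 efflux transporter; 100% = mean luminescence of untreated control wells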
HUVEC inhibit – inhibitors of HUVEC proliferation, primary screen, cell-based, 384-well; viability, % at 10 µM (by protocol); AID 648, 2007; CellTiter-Glo luminescence, 72 h; hits give low values; 86,000 compounds, 1.1% hits;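 active = viability at or below 30%; inactive = viability above 30%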;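 note: 100% = median luminescence of DMSO-only cell control wells on each plate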
* = called active by the depositor; nt = no result given.

SMILES	Jurkat tox 60K	Fibroblast inh	H69AR inhibit	HUVEC inhibit
O=C(N/N=C1\CCCc2ccccc21)c1ccccc1[N+](=O)[O-]	nt	105.1	86.3	96.8
O=C(Nc1nc(-c2ccc(Cl)s2)cs1)c1cccs1	-2.7	89.9	34.2*	69.4
CC(C)c1nnc(NC(=O)c2sc3ccccc3c2Cl)s1	nt	104.6	81.2	95.4
CCCCCCn1c(N2CCN(c3ccccc3)CC2)nc2c1c(=O)n(C)c(=O)n2C	11.1	89.8	68.6	22.9*
CCCCNc1nc2c(c(=O)n(C)c(=O)n2C)n1CCC	7.1	nt	nt	nt
COc1cccc(C(=O)Oc2cc(-c3ccccc3)no2)c1	nt	105.2	101.7	91.5
CSCC[C@H](NC(=O)CCNC(C)=O)c1nc2ccccc2[nH]1	nt	95.9	93.1	92.0
O=C(c1cn(-c2ccccc2)nc1-c1cccs1)N1CCOCC1	nt	96.2	96.8	92.5
CCOc1ccc(NC(=O)CSc2nnc(C)n2CCCOC)cc1	0.9	99.2	107.4	87.6
O=C(NC1CCCCCC1)C1CC(=O)N(Cc2ccccc2)C1 (configuration not stated)	8.8	99.4	88.2	93.4
Cc1ccc(-n2ncc3c(NCCCOC(C)C)ncnc32)c(C)c1	nt	97.5	36.9*	96.8
CN1c2ccccc2C(C)(C)C12C=Cc1cc(O)ccc1O2 (configuration not stated)	53.6*	nt	nt	nt
Cn1cccc1C(=O)Nc1nc(-c2ccccn2)cs1	17.8	60.1	35.3*	56.5
Cc1ccc(-n2ncc3c(=O)[nH]c(SCC(=O)N4CCCc5ccccc54)nc32)cc1	7.0	94.7	32.2*	80.3
COc1ccc(N2C(=O)CC(Sc3nc(C)c4c(n3)CCCC4)C2=O)cc1 (configuration not stated)	29.5	81.0	24.8*	60.1
COc1ccc(C2CCCN2C(=O)Nc2ccc(Cl)cc2)cc1OC (configuration not stated)	nt	100.2	86.4	109.7
CCOCCCNC(=O)c1cc2c(=O)n3cccc(C)c3nc2n1C	7.2	55.3	33.6*	51.3
Cc1cc(NC(=O)c2cccc(S(=O)(=O)N3CCOCC3)c2)c2ccccc2n1	nt	104.6	100.7	104.6
Cc1ccc(N(CC(=O)N2CCc3ccccc32)S(=O)(=O)c2cccs2)cc1	nt	80.2	85.5	89.3
Cc1cccc(-n2ncc3c(N4CCCc5ccccc54)ncnc32)c1	nt	94.2	34.6*	86.5
CCOC(=O)c1[nH]c(C)c(C(=O)Nc2ccc(C)c(F)c2)c1C	49.3*	92.3	20.3*	73.0
O=C(c1cc(-c2ccncc2)nc2ccccc12)N1CCN(c2ccccn2)CC1	nt	59.6	19.4*	50.8
CCOC(=O)CSc1nnc(CSc2nc3sc4c(c3c(=O)[nH]2)CCCC4)n1-c1ccccc1	nt	103.0	89.9	100.8
CC(C)CCn1cnc2c(c1=O)c1nc3ccccc3nc1n2Cc1ccc2c(c1)OCO2	0.5	87.8	30.1*	86.1
COc1ccc(NC(=O)C2CCN(S(=O)(=O)c3c(C)noc3C)CC2)cc1Cl	nt	108.6	104.9	91.5
SMILES	Jurkat tox 60K	Fibroblast inh	H69AR inhibit	HUVEC inhibit
COc1ccc(N2CCN(CCCNC(=O)c3cc4sccc4n3C)CC2)cc1	6.2	93.3	30.4*	85.9
C=CCNC(=O)CSc1nc2cc(C(=O)OCC)ccc2n1CC	nt	90.5	26.1*	80.3
O=C(CCN1CCCCC1)NCC1OCCc2ccccc21 (configuration not stated)	6.4	98.5	96.2	94.8
CSc1cccc(NC(=O)C2CCCN(S(=O)(=O)c3ccc(F)cc3)C2)c1 (configuration not stated)	-5.2	99.8	21.5*	77.7
CC(=O)c1cc2c(cc1NS(=O)(=O)c1ccccc1)OCO2	nt	84.4	81.8	80.5
CCOC(=O)c1c(NC(=O)CSc2n[nH]c(CNc3ccccc3)n2)sc(C)c1C	nt	73.6	31.4*	45.8
COc1ccccc1-c1nnc(NC(=O)c2ccc(S(=O)(=O)N(C)Cc3ccccc3)cc2)o1	11.8	67.4	22.0*	17.2*
COc1cc(/C=N/NC(=Nc2ccc(C)cc2)c2nc3ccccc3s2)ccc1O	nt	82.1	35.3*	88.2
COc1ccc2c(c1)CCc1c(C(=O)NCCCn3ccnc3)noc1-2	-3.6	107.5	1.5*	92.8
O=c1oc2ccccc2cc1-c1nnc(-c2cccc(Br)c2)o1	-0.3	106.9	38.3*	98.7
CC(=O)COc1ncn(-c2ccccc2)n1	nt	100.1	98.8	106.1
CC[C@H](C)C(=O)O[C@H]1C[C@@H](C)C=C2C=C[C@H](C)[C@H](CC[C@@H]3C[C@@H](O)CC(=O)O3)[C@H]21	nt	46.1*	45.5	16.8*
COc1ccc(N=C2C(=O)Nc3c(C)cccc32)cc1	6.5	98.6	74.5	82.3
COc1ccc(C(=O)COC(=O)[C@H](C)Nc2ccc(C(F)(F)F)cc2[N+](=O)[O-])c(OC)c1	nt	99.6	108.7	105.5
COc1cc(NS(=O)(=O)c2ccc(OC)c(C)c2C)c(OC)cc1Cl	78.9*	95.9	22.4*	58.1
O=C(Nc1nc(-c2ccccn2)cs1)c1ccc(S(=O)(=O)N2CCCCC2)cc1	54.3*	47.8*	42.4	32.7
O=c1[nH]c(CN2CCN(C/C=C/c3ccccc3)CC2)nc2cc(Cl)ccc12	6.8	81.6	87.8	27.9*
CCn1c(SCC(=O)c2[nH]c(C)c(C(C)=O)c2C)nnc1-c1ccccc1	nt	95.3	76.0	85.5
Cc1ccn2c(C(=O)c3ccc(Cl)cc3)cnc2c1	nt	87.0	81.4	83.5
CC1=C(C(=O)Nc2ccccc2)C(c2ccc(C)o2)n2c(s/c(=C/c3ccccc3)c2=O)=N1 (configuration not stated)	nt	91.4	22.6*	78.9
COc1ccc(-c2cc(-c3ccc(Br)cc3)nc3ncnn23)cc1OC	nt	86.3	66.8	79.6
COc1ccc(NC(=O)c2ccc(S(=O)(=O)N3CCOCC3)cc2)c(OC)c1	-2.4	103.0	94.6	85.4
CCC(=O)N/C(=N/c1nc(C)cc(C)n1)Nc1cccc(OC)c1	nt	95.9	53.3	88.4
CCCCOc1ccc(Cl)cc1CSc1nnc(CC)n1N	13.8	99.8	58.8	98.5
CC1=C(C(=O)Nc2ccccc2)C(c2cccc([N+](=O)[O-])c2)Nc2nc3ccccc3n21 (configuration not stated)	nt	96.5	34.6*	91.2
SMILES	Jurkat tox 60K	Fibroblast inh	H69AR inhibit	HUVEC inhibit
CC(=O)OCc1c(C(F)(F)F)nn(C)c1SCc1ccc(Cl)cc1	nt	101.0	105.8	111.7
CS(=O)(=O)N(CC(=O)NCc1ccncc1)Cc1ccc(Cl)cc1	-0.7	97.5	98.1	87.6
O=C(CSc1nnc(-c2ccc(O)cc2)o1)N1CCOCC1	4.2	98.5	77.9	87.0
COc1ccc(/C=C/C(O)=C2/C(=O)N(C)C3(C)CC2c2ccccc2O3)cc1 (configuration not stated)	10.0	76.3	3.0*	81.8
c1ccc(CCn2c3ccccc3c3nnc(SCc4ccc5nonc5c4)nc32)cc1	nt	79.5	86.7	74.7
CCOC(=O)c1c(NC(=O)CSc2n[nH]c(-c3ccco3)n2)sc(C)c1C	7.2	95.9	79.8	88.8
COc1ccc(-n2nnc3c(SCC(=O)N4CCCc5ccccc54)ncnc32)cc1	1.3	96.7	62.1	85.3
Cc1nc(NC(=O)CSc2nnnn2Cc2ccccc2)sc1C	-5.2	93.5	82.9	77.7
Cc1onc(-c2c(F)cccc2Cl)c1C(=O)N1CCCc2ccccc21	nt	85.1	18.7*	62.9
